Source: the RNAGym collection of RNA variant scans (doi:10.1126/science.aae0568)
Variants at the floor of the assay were thinned out.

B1: tRNA (parent)
chain: GUUCCGUUGGCGUAAUGGUAACGCGUCUCCCUCCUAAGGAGAAGACUGCGGGUUCGAGUCCCGUACGGAACG

Variants of: B1
Experiment: yeast fitness relative to wild type (ratio to wild type); higher = fitter; tRNA-Arg(CCU), competitive growth, 37 C, YPD
Method in brief: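 Start and end populations of a pooled competition were compared by 100-nucleotide paired-end sequencing of gene amplicons. The Saccharomyces cerevisiae strains carried tRNA-Arg(CCU) gene variants at the native genomic locus, synthesised with a 3% per-site mutation rate at 69 sites, and competed in YPD at 37°C for 24 hours in six parallel replicates. Darwinian fitness relative to wild type was based on the change in genotype frequencies. Genotypes required ≥ 100 starting reads, and estimates < 0.5 were set to 0.5.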

Variant	yeast fitness
GUUCCGUUGACGUAAUGGUAACGCGUCUCCCUCCCAAGGAGAAGGCUGGGGGUUCAAGUCCCGUCCGGAACG	≤ 0.5
GUUCCGUUGCCGUUAUGGAAAUGCGUCUCCCUCCUAAGGAGAAGACUGCGGGUUCGAGUCCCGUAUGGAACG	≤ 0.5
GUUCCGUUGCCGUACUGGUAACGCGUCUGCCUCCUAAGGAGAAGACUACGGGUUCGAGUCCCGUACGGAACG	0.643
GUUCCGUUGCCGUGAUGGUAACGCGUCUCCCUCCUAAGGAGAAGACUGCGGGUUCGAGUCCCGUAUGGAACG	0.505
GUUCCGUUGACGUAAUGGUAACGCGAUUACCUCCUAAGGAGAAGACUACGGGUUCGAGUCCAGUACGGAACG	≤ 0.5
GUUCCGUUGACGUAAUGGUAACGCGUCUCCCUCCUAAGGAGAAGACUGCGGGAUCGAAUCCCGUACGUAACG	≤ 0.5
GUUCCGUUGCCGUUAUGGUAACGCAUUUCCCUCCUAAGGAGAAGACUGCGGGCUCGAGUCCCGUACGGAGCG	0.536
GUUCCGUUGACGUAAUGGUAACGCGUCUCCCGCAUAAGGAGAAGACUGCGGGUUCGAGUCCCGUACGGAACG	≤ 0.5
GUUCCGUUGCCGUGAUGGUAACGAGUCUCCCUCCUAAGGAGAAGACUGCGGGUUCGAGUCCCGUACGGAACG	≤ 0.5
GUUCCGUUGCCGUUAUGGUAACGCGUCUGCCUCCUAAGGAGAAGACUGCGGGUUCGAGUCCCGUACGGAACG	0.584
GUUCCGUUGACGUAAUGGUAACGCGUCUCCCUCCAAAGGAGAAGACUGCGGGUUCGCGUCCCGUACGGAACG	≤ 0.5
GUUCCGUUGACGUAAUGGUAACGCGUCUCCCUCCAAGGGAGAUGCCUGCGGGUUCGAGUCCCGUACGGAACG	≤ 0.5
GUUCCGUUGACGUAAUGGUAACGCGUCUCCCUCCUAAGGAGAAGACUGCGGGUCCGAGUCCCGUACGGAACG	0.643
GUUCCGUUGACGUAAUGGUAACGCGUCUCCCUCCUAAGGAGAAGACUGCGGGUACGAGUCCCGUACGGAACG	0.698
GUUCCGUUGCCGUACUGGUAACGCGUCUCCCUCCUAAGGAGAAGAUUGCGGGUUCGAGUCCCGUACGGAACG	≤ 0.5
GUUCCGUUGACGUAAUGGUAACGCGUCUCCCUCCAAAGGAGAAGACUGCGGGUUCGAGUCCCGUACGGAACG	0.62
GUUCCGUUGACGUAAUGGUAACGCGUCUCCCUCCCAAGGAGAAGACUGCGGGUUCGAGUCCCGUACGGAACG	0.582
GUUCCGUUGACGUAAUGGUAACGCGUCUCCCUCCGAAGGAGAAGACUGCGGGUUCGAGUCCCGUACGGAACG	≤ 0.5
GUUCCGUUGCCGUCAUGAUAACGCGUCUCCCUCCUAAGGAGAAGACUGCGGGUUCGAGUCCCGUACGGAACG	≤ 0.5
GUUCCGUUGCCGUUAUGGAAAUGCGUCUCCCUCCUAAGGAGAAGACUGCGGGUUCGAGUUCCGUACGCAACG	≤ 0.5
GUUCCGUUGACGUAAUGGUAACGCGUCUCCCCCCUAAGGAGAAGACUGCGGGUUCGAGUCCCAUACGGAACG	≤ 0.5
GUUCCGUUGCCGUUAUGGAAAUGCGUCUCCCUCCUAAGGAGAAGACCGCGGGUUCGAGUCCCGUACGGAACG	≤ 0.5
GUUCCGUUGCCGUGAUGGUAACGCGUCCCCCUCCUAAGAAGAAGACUGCGGGUUCGAGUCCCGUUCGGAACG	≤ 0.5
GUUCCGUUGCCGUUAUGGUAACGCGUCUCCCUCCUAAGGAGAAGACUGCGGGUUCGAGUCCUGUACGGCACG	≤ 0.5
GUUCCGUUGACGUAAUGGUAACGCGACUCCCUCCUAAGGAGAAGACUGUGGGUUCGAGUCCCGUAUGGAACG	≤ 0.5

Variant	yeast fitness
GUUCCGUUGACGUAAUGGUAACGCGAUUACCUCCUAAGGAGAAGACUGCGGGUUCGAGUCCCGUGCGCAACG	0.563
GUUCCGUUGACGUAAUGGUAACGCGUCUCCCGCCUAAGGAGAAGACUGCGGGUUCGAGUCCCGUAAGGAACG	≤ 0.5
GUUCCGUUGACGUAAUGGCAACGCGUCUCCCUCCUGAGGAGAAGACUAGGGGUUCGAGUCCCGUACGGAACG	≤ 0.5
GUUCCGUUGACGUAAUGGUAACGCGUCUCCCUCCAAAGGAGAAGACUGCGGGUUCAAGUCCCGUGUGGAACG	≤ 0.5
GUUCCGUUGCCGUGAUGGUAACGCGUCUCCCUCCUAAGAAGAAGACUGCGGGUUCGAGUCCCGUUCGGAACG	≤ 0.5
GUUCCGUUGACGUAAUGGUAACGCGUCCCCCUCCUAAGGAGAAGACUGCGGGUUCGAGUCUCGUAGGGAACG	≤ 0.5
GUUCCGUUGCCGUUAUGGUUACGCGUCUCCAUCCUAAGGAGAAGACUGCGGGUUGCAGUCCCGUACGGAACG	≤ 0.5
GUUCCGUUGCCGUUAUGGUAACGCGUCUCCCUCCUAAGGAGAAGACUGCGGGUUCGAGUCCCGUACAGAACG	≤ 0.5
GUUCCGUUGACGUAAUGGUAACGCGUCUCCCUCCUAAGGAGAAGACAGCGGGUUCGAGUCCCGUCCGGAACG	≤ 0.5
GUUCCGUUGACGUAAUGGUAACGCGUCUCCCUCCUAAGGAGAAGACAGCGGGUUCGAGUCCCGUACGGAACG	0.815
GUUCCGUUGACGUAAUGGUAACGCGUCUCCCUCCUAAGGAGAAGACCGCGGGUUCGAGUCCCGUACGGAACG	0.589
GUUCCGUUGCCGUGAUGGUAACGCGUCUCCCUCCUUAGGAGAAGACUGCGGGUUCGAGUCCCGUACGGAACG	≤ 0.5
GUUCCGUUGCCGUAGUGGUAACGCGUCUCCAUUCUAAGGCGAACACUUGGGGUUCGAGUCCCGUACGGAACG	≤ 0.5
GUUCCGUUGCCGUGAUGGUAACGCGUCUCCCUCCUAAGGAGAAGACUGCGGGUUCGAGUCCUGUACGGAACG	≤ 0.5
GUUCCGUUGCCGUUAUGGUAAUGGGUCUCCCUCCCAAGGAGAAGACUGCGGGUUCCAGUCCCGAACGGAACG	≤ 0.5
GUUCCGUUGCCGUUAUGGAAAUGCGUCUCCCUCCUAAGGAGAAGACUGCGGGUUCGAGUCCCGUACGAAACG	≤ 0.5
GUUCCGUUGCCGUUAUGGUAACGCAUUUCCCUCCUAAGGAGAAGACUGCGGGCUCGAGUCUCGUACGGAGCG	≤ 0.5
GUUCCGUUGCCGUCAUGGUAACGCGUCUCCCUCCUAAGGCGAAGACUGCGGGUUCGAGUACCAUACGGAACG	≤ 0.5
GUUCCGUUGACGUAAUGGUAACGCGUCUCCCUCCGAUGGAGAAGACCGCGGGUUCCAGUCCCGCACGGCACG	≤ 0.5
GUUCCGUUGCCGUUAUGGUAACGCGUCUCCCUCCUAAGGAGAAGACUGCGGGUUCAAGUCCCGUACGGAACG	≤ 0.5
GUUCCGUUGACGUAAUGGUAACGCGUCUCCCUCCUAAGGAGAAGACCGCGGGUUCGAGUCCUGUACGGAACG	0.566
GUUCCGUUGACGUAAUGGUAACGCGUCUCCCUCCUAAGGAGAAGACUGCGGGUUCGAGCCCCGUACGCAACG	≤ 0.5
GUUCCGUUGACGUAAUGGUAACGCGUCUCCCUCCGAUGGAGAAGACCGCGGGUUCGAGUCCCGUACGGAGCG	≤ 0.5
GUUCCGUUGCCGUACUGGUACCGCGUCUCCCUCCUAAGGAGAAGACUGCGGGUUCGAGUCCCGUACGGUACG	≤ 0.5
GUUCCGUUGCCGUUAUGGUAACGCGUCUCCGUCCUAAGGAGAAGACUGCGGGUUCGAGUCCCGUACGGAACG	≤ 0.5

Variant	yeast fitness
GUUCCGUUGCCGUAGUGGUAACGCGUCUCCCUCCUAAGGAGAAGACUGCGGGUUCGAGUCACGUACGGAACG	≤ 0.5
GUUCCGUUGCCGUUAUGGUAACGCGUCUCCCUCCUAAGGAGAAGACUGCGGGUUCGAGUCCUGUACUGAACG	≤ 0.5
GUUCCGUUGACGUAAUGGUAACGCGUCUCCCUCCUAAGGAGAAGACUGCGGGGUCGAGUACCGUACGUCACG	≤ 0.5
GUUCCGUUGCCGUUAUGGUAACGCGUCACCCUCCUAAGGAGAAGACUGCGGGUUCGCGUCCCGUACGGAACG	≤ 0.5
GUUCCGUUGCCGUCCUGGUAACGCGUCUCCCUCCUAAGGAGAUGACUGCGGGUUCGAGUCCCGUACGGAACG	≤ 0.5
GUUCCGUUGACGUAAUGGUAACGCGUCUCCCUCCUAAGGAGAAGACUGCGGGUUCGAGUCCCGCACGGUACG	0.542
GUUCCGUUGCCGUACUGGUACCGCGUCUCCCUCCUAAGGAGAAGACUGCGGGUUCGAGUCCCGUACGGAACG	≤ 0.5
GUUCCGUUGCCGUCAUGGUAACGUGUCUCCCUCCUAAGGAGAAGACUGCGGGUUCGAGUCCCGUACGGACCG	≤ 0.5
GUUCCGUUGCCGUGAUGGUAAUGCGUCUCCCUCCUAGGGUGAAGAAUGCGGGUCCGAGUCCCGUACGGAACG	≤ 0.5
GUUCCGUUGCCGUUAUGGAAAUGCGUCUCCCUCCUAAGGAGAAGACUGCGGGUUCGAGUCCCGUACGGAACG	0.505
GUUCCGUUGACGUAAUGGUAACGCGACUCCCUCCUAAGGAGAAGACUGCGGGUUCGAGUCCCAUAUGGAACG	≤ 0.5
GUUCCGUUGCCGUCGUGGUAACGCGUCUCCCUCCUAAGGAGAAGACUGCGGGUUCGAGUCCCGGACGGAACG	≤ 0.5
GUUCCGUUGCCGUCAUGGUAACGCGUCUCCCUCCUAAGGAGAAGACUGCGGCUUCGAGUCCCGUACGGAACG	≤ 0.5
GUUCCGUUGCCGUUAUGGUAACGCAUUUCCCUCCUAAGGAGAAGACUGCGGGCUCGAGUCCCGUACGGAACG	≤ 0.5
GUUCCGUUGACGUAAUGGUAACGCGUCUCCCUCCUAAGGAGAAGACUGCGGGUAGGAGUCCCGUACGGAACG	≤ 0.5
GUUCCGUUGACGUAAUGGUAACGCGUCUCCCUCCCAAGGAGCCGACUGCGGGUUCGAGUCCCGUACGGAACG	≤ 0.5
GUUCCGUUGCCGUACUGGUAACGCGUCUCCCUCCUAAGGAGACGACUGCGGGUUCGAGUCCCGUACGGAACG	≤ 0.5
GUUCCGUUGCCGUUAUGGAAAUGCGUCUCCCUCCUAAGGAGAAGACUGCGGGUUCGAGGCCCGUCCGGAACG	≤ 0.5
GUUCCGUUGACGUAAUGGUAACGCGUCUCCCGCCUAAGGAGAAGACUGCGGGUUCGAGUCCCGUACGGAACG	≤ 0.5
GUUCCGUUGACGUAAUGGUAACGCGACUCCCUCCUAAGGAGAAGACUGCGGGUUCGAGUCCCAUACGGAACG	≤ 0.5
GUUCCGUUGCCGUUAUGGAAAUGCGUCUCCCUCCUAAGGAGAAGACUGCGGGUUCGAGUCCUGUACGGAACG	≤ 0.5
GUUCCGUUGACGUAAUGGUAACGCGUCUCCCUCCAAAGGAGAAGACUGCGGCUUCGAGUCCCGUAUGGAACG	≤ 0.5
GUUCCGUUGACGUAAUGGUAACGCGUCUCCCUCCGAUGGAGAAGACCGCGGGUUCCAGUCCCGUACGGCACG	≤ 0.5
GUUCCGUUGCCGUGAUGGUAACGAGUCUCCCUCCUAAGGAGAAGACUGCGGGUUCGAGUCCCGUACGGAUCG	≤ 0.5
GUUCCGUUGACGUAAUGGUAACGCGUCUCCCUCCUAAGGAGAAGACUGCGGGUCCGAGUCGCGUACGGAACG	≤ 0.5
